According to ChEMBL document CHEMBL1132297, “Novel cryptophycin antitumor agents: synthesis and cytotoxicity of fragment "B" analogues” (J Med Chem, 1999):

system: CCRF-CEM; assay: In vitro cytotoxicity against human leukemia CCRF-CEM tumor cell lines; type: functional, cell-based
Procedure, shortened: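 Log-phase cells seeded at 4.8×10^4 cells per well in RPMI-1640 with 10% dialyzed FBS and 25 mM HEPES. Compounds were dissolved in DMSO at 0.2 mg/mL, serially diluted 1:3 in DMSO, and added to duplicate wells; DMSO final 0.5%, with DMSO-only control wells. Exposure 72 h at 37 °C, 5% CO2. Suspension cells counted by Coulter counter; IC50 from dose–response curves.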

Compound	IC50
CC(C)C[C@@H]1OC(=O)C(C)(C)CNC(=O)[C@@H]([C@H](C)O)NC(=O)/C=C/C[C@@H]([C@H](C)[C@H]2O[C@@H]2c2ccccc2)OC1=O	1060 nM
CC(C)C[C@@H]1OC(=O)C(C)(C)CNC(=O)[C@@H](Cc2ccc(N)c(Cl)c2)NC(=O)/C=C/C[C@@H]([C@H](C)/C=C/c2ccccc2)OC1=O	500 nM
CC(C)C[C@@H]1OC(=O)C(C)(C)CNC(=O)[C@@H](Cc2ccc(NC(=O)OCC3c4ccccc4-c4ccccc43)cc2)NC(=O)/C=C/C[C@@H]([C@H](C)/C=C/c2ccccc2)OC1=O	> 1200 nM
CC(C)C[C@@H]1OC(=O)C(C)(C)CNC(=O)[C@@H](Cc2ccc(O)c(O)c2)NC(=O)/C=C/C[C@@H]([C@H](C)/C=C/c2ccccc2)OC1=O	1300 nM
CC(C)C[C@@H]1OC(=O)C(C)(C)CNC(=O)[C@@H](CCc2ccccc2)NC(=O)/C=C/C[C@@H]([C@H](C)/C=C/c2ccccc2)OC1=O	1660 nM
COc1ccc(C[C@H]2NC(=O)/C=C/C[C@@H]([C@H](C)C3O[C@@H]3c3ccccc3)OC(=O)[C@H](CC(C)C)OC(=O)C(C)(C)CNC2=O)cc1Cl (stereo not given in full)	0.022 nM
CC(C)C[C@@H]1OC(=O)C(C)(C)CNC(=O)[C@@H](Cc2ccc(O)c(Cl)c2)NC(=O)/C=C/C[C@@H]([C@H](C)/C=C/c2ccccc2)OC1=O	269 nM
CC(C)C[C@@H]1OC(=O)C(C)(C)CNC(=O)[C@@H](Cc2ccccc2)NC(=O)/C=C/C[C@@H]([C@H](C)[C@H]2O[C@@H]2c2ccccc2)OC1=O	0.183 nM
CC(C)C[C@@H]1OC(=O)C(C)(C)CNC(=O)[C@@H](Cc2cccc3ccccc23)NC(=O)/C=C/C[C@@H]([C@H](C)[C@@H]2O[C@H]2c2ccccc2)OC1=O	327 nM
CC(C)C[C@@H]1OC(=O)C(C)(C)CNC(=O)[C@@H](CC2CCCCC2)NC(=O)/C=C/C[C@@H]([C@H](C)/C=C/c2ccccc2)OC1=O	> 1680 nM
CC(C)C[C@@H]1OC(=O)C(C)(C)CNC(=O)[C@@H](Cc2cccnc2)NC(=O)/C=C/C[C@@H]([C@H](C)/C=C/c2ccccc2)OC1=O	997 nM
CC(C)C[C@@H]1OC(=O)C(C)(C)CNC(=O)[C@@H](CCc2ccccc2)NC(=O)/C=C/C[C@@H]([C@H](C)[C@@H]2O[C@H]2c2ccccc2)OC1=O	> 1620 nM
CC(C)C[C@@H]1OC(=O)C(C)(C)CNC(=O)[C@@H](Cc2ccc3ccccc3c2)NC(=O)/C=C/C[C@@H]([C@H](C)/C=C/c2ccccc2)OC1=O	> 1570 nM
CC(C)C[C@@H]1OC(=O)C(C)(C)CNC(=O)[C@@H](Cc2ccc3ccccc3c2)NC(=O)/C=C/C[C@@H]([C@H](C)[C@@H]2O[C@H]2c2ccccc2)OC1=O	866 nM
CC(C)C[C@@H]1OC(=O)C(C)(C)CNC(=O)[C@@H](c2ccc(O)cc2)NC(=O)/C=C/C[C@@H]([C@H](C)/C=C/c2ccccc2)OC1=O	> 1690 nM
CC(C)C[C@@H]1OC(=O)C(C)(C)CNC(=O)[C@H]2CCCN2C(=O)/C=C/C[C@@H]([C@H](C)[C@H]2O[C@@H]2c2ccccc2)OC1=O	1350 nM
CC(C)C[C@@H]1OC(=O)C(C)(C)CNC(=O)[C@@H](Cc2ccc(N)cc2)NC(=O)/C=C/C[C@@H]([C@H](C)[C@H]2O[C@@H]2c2ccccc2)OC1=O	10.1 nM
CC(C)C[C@@H]1OC(=O)C(C)(C)CNC(=O)[C@@H](Cc2ccc(NC(=O)OCC3c4ccccc4-c4ccccc43)cc2)NC(=O)/C=C/C[C@@H]([C@H](C)C2OC2c2ccccc2)OC1=O (stereo not given in full)	115 nM
CC(C)C[C@@H]1OC(=O)C(C)(C)CNC(=O)[C@@H](CC2CCCCC2)NC(=O)/C=C/C[C@@H]([C@H](C)[C@H]2O[C@@H]2c2ccccc2)OC1=O	8.8 nM
CC(C)C[C@@H]1OC(=O)C(C)(C)CNC(=O)[C@@H](c2ccc(O)cc2)NC(=O)/C=C/C[C@@H]([C@H](C)[C@H]2O[C@@H]2c2ccccc2)OC1=O	274 nM
CC(C)C[C@@H]1OC(=O)C(C)(C)CNC(=O)[C@@H](Cc2ccc(N(C)C)c(Cl)c2)NC(=O)/C=C/C[C@@H]([C@H](C)[C@H]2O[C@@H]2c2ccccc2)OC1=O	0.054 nM
CC(C)C[C@@H]1OC(=O)C(C)(C)CNC(=O)[C@@H](Cc2ccc(NC(=O)OCC3c4ccccc4-c4ccccc43)c(Cl)c2)NC(=O)/C=C/C[C@@H]([C@H](C)C2OC2c2ccccc2)OC1=O (stereo not given in full)	15.3 nM
CC(C)C[C@@H]1OC(=O)C(C)(C)CNC(=O)[C@@H](Cc2ccc(O)c(Cl)c2)NC(=O)/C=C/C[C@@H]([C@H](C)[C@H]2O[C@@H]2c2ccccc2)OC1=O	0.52 nM

Compound	IC50
CC(C)C[C@@H]1OC(=O)C(C)(C)CNC(=O)[C@@H](C(C)C)NC(=O)/C=C/C[C@@H]([C@H](C)/C=C/c2ccccc2)OC1=O	> 1850 nM
CC(C)C[C@@H]1OC(=O)C(C)(C)CNC(=O)[C@@H](Cc2ccc(I)cc2)NC(=O)/C=C/C[C@@H]([C@H](C)/C=C/c2ccccc2)OC1=O	607 nM
CC(C)C[C@@H]1OC(=O)C(C)(C)CNC(=O)[C@@H](Cc2ccc3ccccc3c2)NC(=O)/C=C/C[C@@H]([C@H](C)[C@H]2O[C@@H]2c2ccccc2)OC1=O	48 nM
CC(C)C[C@@H]1OC(=O)C(C)(C)CNC(=O)[C@H]2CCCN2C(=O)/C=C/C[C@@H]([C@H](C)/C=C/c2ccccc2)OC1=O	> 1860 nM
CC(C)C[C@@H]1OC(=O)C(C)(C)CNC(=O)CNC(=O)/C=C/C[C@@H]([C@H](C)[C@H]2O[C@@H]2c2ccccc2)OC1=O	> 1940 nM
CC(C)C[C@@H]1OC(=O)C(C)(C)CNC(=O)[C@@H](Cc2cccc3ccccc23)NC(=O)/C=C/C[C@@H]([C@H](C)[C@H]2O[C@@H]2c2ccccc2)OC1=O	35 nM
COc1ccc(C[C@H]2NC(=O)/C=C/C[C@@H]([C@H](C)/C=C/c3ccccc3)OC(=O)[C@H](CC(C)C)OC(=O)C(C)(C)CNC2=O)cc1Cl	13.8 nM
CC(C)C[C@@H]1OC(=O)C(C)(C)CNC(=O)[C@@H](Cc2cccc3ccccc23)NC(=O)/C=C/C[C@@H]([C@H](C)/C=C/c2ccccc2)OC1=O	> 1570 nM
CC(C)C[C@@H]1OC(=O)C(C)(C)CNC(=O)[C@@H](COCc2ccccc2)NC(=O)/C=C/C[C@@H]([C@H](C)/C=C/c2ccccc2)OC1=O	856 nM
CC(C)C[C@@H]1OC(=O)C(C)(C)CNC(=O)[C@@H](Cc2ccc(O)c(Cl)c2)NC(=O)/C=C/C[C@@H]([C@H](C)[C@@H]2O[C@H]2c2ccccc2)OC1=O	31 nM
CC(C)C[C@@H]1OC(=O)C(C)(C)CNC(=O)[C@@H](Cc2ccc(O)cc2)NC(=O)/C=C/C[C@@H]([C@H](C)/C=C/c2ccccc2)OC1=O	734 nM
CC(C)C[C@@H]1OC(=O)C(C)(C)CNC(=O)[C@@H](Cc2ccc(O)cc2)NC(=O)/C=C/C[C@@H]([C@H](C)[C@H]2O[C@@H]2c2ccccc2)OC1=O	4.11 nM
CC(C)C[C@@H]1OC(=O)C(C)(C)CNC(=O)[C@@H](Cc2ccccc2)NC(=O)/C=C/C[C@@H]([C@H](C)/C=C/c2ccccc2)OC1=O	412 nM
CC(C)C[C@@H]1OC(=O)C(C)(C)CNC(=O)[C@@H](COCc2ccccc2)NC(=O)/C=C/C[C@@H]([C@H](C)[C@@H]2O[C@H]2c2ccccc2)OC1=O	975 nM
CC(C)C[C@@H]1OC(=O)C(C)(C)CNC(=O)CNC(=O)/C=C/C[C@@H]([C@H](C)/C=C/c2ccccc2)OC1=O	> 2000 nM
CC(C)C[C@@H]1OC(=O)C(C)(C)CNC(=O)[C@@H](CCc2ccccc2)NC(=O)/C=C/C[C@@H]([C@H](C)[C@H]2O[C@@H]2c2ccccc2)OC1=O	598 nM
CC(C)C[C@@H]1OC(=O)C(C)(C)CNC(=O)[C@@H]([C@H](C)O)NC(=O)/C=C/C[C@@H]([C@H](C)/C=C/c2ccccc2)OC1=O	> 1840 nM
CC(C)C[C@@H]1OC(=O)C(C)(C)CNC(=O)[C@@H](Cc2ccc(N)c(Cl)c2)NC(=O)/C=C/C[C@@H]([C@H](C)[C@H]2O[C@@H]2c2ccccc2)OC1=O	0.58 nM
CC(C)C[C@@H]1OC(=O)C(C)(C)CNC(=O)[C@@H](Cc2ccc(NC(=O)OCC3c4ccccc4-c4ccccc43)c(Cl)c2)NC(=O)/C=C/C[C@@H]([C@H](C)/C=C/c2ccccc2)OC1=O	> 1250 nM
CC(C)C[C@@H]1OC(=O)C(C)(C)CNC(=O)[C@@H](COCc2ccccc2)NC(=O)/C=C/C[C@@H]([C@H](C)[C@H]2O[C@@H]2c2ccccc2)OC1=O	249 nM
CC(C)C[C@@H]1OC(=O)C(C)(C)CNC(=O)[C@@H](Cc2ccc(N)cc2)NC(=O)/C=C/C[C@@H]([C@H](C)/C=C/c2ccccc2)OC1=O	1540 nM
CC(C)C[C@@H]1OC(=O)C(C)(C)CNC(=O)[C@@H](C(C)C)NC(=O)/C=C/C[C@@H]([C@H](C)[C@H]2O[C@@H]2c2ccccc2)OC1=O	> 1800 nM
